Laboratory results published in ChEMBL document CHEMBL1212757, “A single mutation in enzyme I of the sugar phosphotransferase system confers penicillin tolerance to Streptococcus gordonii” (2010).
≈ marks a conversion by molar mass, not a printed value. Calls of active or inactive are those of the source. No cut-off for these calls is given here.

Assays:
[1] = test system: Streptococcus gordonii; assay: Antimicrobial activity against wild type streptomycin-susceptible Streptococcus gordonii after 24 hrs by macrodilution method; type: functional
Summary of the method: (§1)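 MIC by standard broth macrodilution; streptococci grown at 37°C in BHI broth without aeration.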

[2] = test system: Streptococcus gordonii; assay: Antimicrobial activity against erythromycin- and streptomycin-resistant Streptococcus gordonii Tol1 harboring R483P mutation in ptsI assessed as bacterial count at 2 ug/ml after 24 hrs by macrodilution technique; type: functional
[3] = test system: Streptococcus gordonii; assay: Antimicrobial activity against wild type streptomycin-susceptible Streptococcus gordonii harboring P483R mutation in ptsI assessed as bacterial count at 2 ug/ml after 24 hrs by macrodilution technique
[4] = test system: Streptococcus gordonii; assay: Antimicrobial activity against wild type streptomycin-susceptible Streptococcus gordonii assessed as bacterial count at 2 ug/ml after 24 hrs by macrodilution method; type: functional
Summary of the method: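 Time-kill assay: exponentially growing cultures in BHI broth at 37°C without aeration. Penicillin G was added at 2 μg/ml when OD600 reached 0.2 (about 1 × 10^8 CFU/ml). Viable counts were taken on agar plates, and the result is the loss of log10 CFU/ml after 24 h of exposure.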

[5] = test system: Streptococcus gordonii; assay: Antimicrobial activity against […] and streptomycin-resistant Streptococcus gordonii Tol1 harboring Tol1 mutation in ptsI after 24 hrs by macrodilution assay; type: functional; conditions: Tol1, 24 h; summary of the method: as §1
[6] = test system: Streptococcus gordonii; assay: Antimicrobial activity against […] and streptomycin-resistant Streptococcus gordonii Tol1 harboring Tol1 mutation in ptsI assessed as bacterial count at 2 ug/ml after 24 hrs by macrodilution assay; type: functional
[7] = test system: Streptococcus gordonii; assay: (§2) Antimicrobial activity against erythromycin- and streptomycin-resistant Streptococcus gordonii Tol1 harboring R483P mutation in ptsI infected in Wistar rat assessed as protection against bacterial infection at 300000 U/kg, sc administered 16 hrs after infection every 12 hrs for 2 days measured within 3 days post last dose; type: functional, organism-based
[8] = test system: Streptococcus gordonii; assay: Antimicrobial activity against wild type streptomycin-susceptible Streptococcus gordonii harboring […] mutation in ptsI assessed as decrease in [14C]glucose uptake at 2 ug/ml after 60 mins by liquid scintillation counting; type: functional, organism-based
Summary of the method: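 Cells grown in BHI to OD550 ca 0.3, exposed to 2 μg/ml penicillin for 20, 40 or 60 min, washed in PBS-5 mM MgCl2, preincubated 10 min at 35°C; uptake started with [14C]glucose (600 dpm/nmol), aliquots diluted in cold stopping buffer, filtered on glass fibre, counted by liquid scintillation; 4°C high-dilution adsorption control.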

[9] = test system: Streptococcus gordonii; assay: as §2, with “[…]” for “erythromycin-”, “Tol1” for “R483P”, “mutation” for “mutation in ptsI”; type: functional, organism-based
[10] = test system: Streptococcus gordonii; assay: Antimicrobial activity against wild type streptomycin-susceptible Streptococcus gordonii assessed as decrease in [14C]glucose uptake at 2 ug/ml after 60 mins by liquid scintillation counting; type: functional, organism-based
Summary of the method: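 Cells were grown in BHI to OD550 of about 0.3, then exposed to penicillin at 2 μg/ml for 20, 40 or 60 min. They were washed in PBS-5 mM MgCl2, concentrated, and preincubated for 10 min at 35°C. Uptake was started with 20 mM stock [14C]glucose (600 dpm/nmol). Timed aliquots went into cold stop buffer, were filtered on glass fiber, and were counted by scintillation. A 4°C high-dilution sample corrected for nonspecific binding.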

[11] = test system: Streptococcus gordonii; assay: Antimicrobial activity against wild type streptomycin-susceptible Streptococcus gordonii harboring […] mutation in ptsI infected in Wistar rat assessed as decrease in bacterial infection at 300000 U/kg, sc administered 16 hrs after infection every 12 hrs for 2 days measured within 3 days post last dose; type: functional, organism-based
[12] = test system: Streptococcus gordonii; assay: Antimicrobial activity against wild type streptomycin-susceptible Streptococcus gordonii infected in Wistar rat assessed as decrease in bacterial infection at 300000 U/kg, sc administered 16 hrs after infection every 12 hrs for 2 days measured within 3 days post last dose; type: functional, organism-based
Summary of the method: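 Female Wistar rats carried sterile aortic vegetations. After 24 h they were challenged i.v. with 10^7 CFU of exponential-phase streptococci in 0.5 ml saline. From 16 h post-inoculation, procaine penicillin 300,000 U/kg was given s.c. every 12 h for 2 days. Untreated controls were killed at therapy onset, and treated rats 12 h after the trough of the last dose. Vegetations were weighed and plated for CFU.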

| SMILES | MIC [1] | Activity [2] | Activity [3] | Activity [4] | MIC [5] | Activity [6] | Activity [7] | inhibition [8] | inhibition [9] | inhibition [10] | inhibition [11] | inhibition [12] |
| --- | --- | --- | --- | --- | --- | --- | --- | --- | --- | --- | --- | --- |
| C[C@@H](O)[C@H]1C(=O)N2C(C(=O)O)=C(SCCNC=N)C[C@H]12 [IMIPENEM ANHYDROUS] | 4 ng/mL (≈ 0.0134 µM) | 5.3 log10CFU/ml | 2.1 log10CFU/ml | 6.1 log10CFU/ml | 4 ng/mL (≈ 0.0134 µM) | 2 log10CFU/ml |  |  |  |  |  |  |
| CC1(C)S[C@@H]2[C@H](NC(=O)Cc3ccccc3)C(=O)N2[C@H]1C(=O)O [PENICILLIN G] | 8 ng/mL (≈ 0.0239 µM) | 3.9 log10CFU/ml | 0.7 log10CFU/ml | 4.5 log10CFU/ml | 8 ng/mL (≈ 0.0239 µM) | 0.6 log10CFU/ml | Active | Active | inactive | Active | inactive | Active |
